Screening results as filed in PubChem BioAssay.
Most compounds without a hit are left out; they make up all but 2% or so of the library.
M1 PAM: positive allosteric modulators of human M1 muscarinic receptor. CHO-K1 hM1, Fluo-8 calcium fluorescence, ACh EC20; 0% = ACh EC20, 100% = maximal ACh. activation, % at 3 µM. actives 0.088% (n = 360,000); in the data active = activation above about 19%, passing the limit was not always enough
CHRM5 PAM: CHRM5 positive allosteric modulation | P08912 | actives 0.3% (n = 360,000) | activation, % at 3 µM | CHO-K1 hM5, Fluo-8 calcium, ACh EC20 PAM; 0% = ACh EC20, 100% = ACh EC100 | AID 624038;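 active = activation above the run cutoff, the mean activation of all test compounds plus 3 SD, cut at about 18% in these data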
Target sequence (P08912 whole entry, looked up): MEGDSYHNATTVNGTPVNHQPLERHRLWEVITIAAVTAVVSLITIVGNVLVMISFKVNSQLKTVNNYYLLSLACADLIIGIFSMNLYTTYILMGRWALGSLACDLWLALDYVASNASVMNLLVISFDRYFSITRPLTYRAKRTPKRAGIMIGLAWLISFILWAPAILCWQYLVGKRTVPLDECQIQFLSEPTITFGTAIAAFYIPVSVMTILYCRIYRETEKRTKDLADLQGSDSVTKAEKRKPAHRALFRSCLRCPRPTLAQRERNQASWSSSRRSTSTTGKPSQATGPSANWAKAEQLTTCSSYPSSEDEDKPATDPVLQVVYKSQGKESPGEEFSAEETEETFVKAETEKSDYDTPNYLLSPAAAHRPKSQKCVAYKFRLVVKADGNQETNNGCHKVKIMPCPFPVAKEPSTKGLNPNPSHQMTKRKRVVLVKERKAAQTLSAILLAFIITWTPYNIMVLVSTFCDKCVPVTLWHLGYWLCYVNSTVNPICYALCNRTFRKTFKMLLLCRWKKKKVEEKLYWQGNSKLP
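Probe or stimulus: acetylcholine, EC20 level; Assay system: human M5 receptor in CHO-K1 cells; Schedule: compound preincubation 140 s before EC20 acetylcholine addition; Technique: intracellular calcium via Fluo-8 fluorescence; Dosing: single-point, 3 µM nominal; Read-out basis: percent activation from peak-over-basal fluorescence ratio, scaled EC20-to-EC100 acetylcholine; Repeats: one well per compound, no replicates.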
CHRM5 agonist: agonists of human muscarinic M5 receptor (CHRM5) | P08912 | CHO-K1 hM5 cells, Fluo-8 calcium fluorescence; 0% DMSO wells, 100% maximal acetylcholine response | actives 0.19% (n = 360,000) | AID 624037 | activation, % at 3 µM;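 active = activation above the run's mean over test compounds plus 3 SD, cut at about 23% in these data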;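 also: signal is peak over basal fluorescence ratio across the kinetic read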
CHRM1 agonist: human M1 muscarinic receptor agonism | P11229 | CHO-K1 hM1, Fluo-8 calcium fluorescence, agonist mode; 0% DMSO, 100% acetylcholine EC100 | activation, % at 3 µM | actives 0.33% (n = 360,000) | AID 588814;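 active = activation above the run's mean compound activation plus 3 SD, cut at about 16% in these data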;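 also: peak over basal fluorescence ratio within a 140 s kinetic read after compound addition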
CHRM1 antagonist: antagonists of human M1 muscarinic receptor | P11229 | CHO-K1 hM1, Fluo-8 calcium fluorescence, ACh EC80 antagonist | inhibition, % at 3 µM | actives 1.3% (n = 360,000);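 active = percent inhibition above its own plate's cutoff, namely the mean of that plate's compound wells plus 3 SD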;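 also: peak over basal fluorescence ratio during 140 s after agonist addition; 0% = ACh EC80 plus DMSO and 100% = DMSO alone without agonist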
CHRM5 antagonist: CHRM5 antagonism in calcium assay | AID 624040 | actives 0.59% (n = 360,000) | CHO-hM5 cells, Fluo-8 calcium fluorescence, ACh EC80 | inhibition, % at 3 µM;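 active = inhibition above a per-plate cutoff, the mean of that plate's test compounds plus 3 SD, cut at about 27% in these data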;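 also: 0% = acetylcholine EC80 with DMSO and 100% = DMSO without agonist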
* = called active by the depositor; · = not tested or not shown.

SMILES	M1 PAM	CHRM5 PAM	CHRM5 agonist	CHRM1 agonist	CHRM1 antagonist	CHRM5 antagonist
CCOC(=O)C1(CCc2ccccc2)CCN(C2CCSCC2)CC1	-22	-16	-7	-5	52*	10
CC1=C2CCC3C(CCC4=CC(=O)CCC43C)C2CC1 (centres undefined)	-4	9	1	-1	-4	3
CCOC(=O)C1(CCCc2ccccc2)CCN(C2CCCC2)CC1	-18	-14	-9	-14	12	2
C=C1C(=O)OC2CC3(C)OC3C3OC3C3=CC(OC3=O)C12 (centres undefined)	-7	3	3	-3	11	0
Nc1ccc2ccc3cccc[n+]3c2c1	-12	-3	27*	10	22	-3
CCN(CC)CCCOC(=O)C(OC(C)C)(c1ccccc1)c1ccccc1	-32	-22	-4	-10	102*	98*
O=C(Cc1ccccc1)N1CCN(Cc2ccc([N+](=O)[O-])cc2)CC1	-11	8	0	-5	17	-8
CC(=O)c1ccc(NC2=NCCCS2)cc1	16	-8	-5	-10	-11	31*
COC1=CC2[C@@H]3Cc4ccc(OC)c(O)c4[C@]2(CCN3C)CC1=O (some centres undefined)	14	1	-1	3	5	3
O=C1CC(N2CCC(n3c(=O)[nH]c4ccccc43)CC2)C(=O)N1Cc1ccccc1 (centres undefined)	2	-7	4	0	-30	-6
Cc1cccc(CN2CCCC(C(=O)c3ccc(C(F)(F)F)cc3)C2)n1 (centres undefined)	-29	-1	-4	-12	24	9
COc1ccc(CN2C(=O)NC(=O)/C(=C/c3ccoc3)C2=O)cc1	11	-4	29*	11	-9	2
O=C(c1ccc(C(F)(F)F)cc1)C1CCCN(C2CCSCC2)C1 (centres undefined)	-32	-11	-10	-14	57*	-7
O=C(O)c1nn(Cc2ccc(Cl)cc2)c2ccccc12	3	-1	0	-1	4	8
N#CC12CC(=O)N1Cc1cnnn1-c1ccccc12 (centres undefined)	10	-2	2	-1	-12	5
O=c1[nH]c2ccccc2n1C1CCN(Cc2ccc(-c3[nH]c4cc5ncnc5cc4nc3-c3ccccc3)cc2)CC1	·	-22	67*	·	·	14
O=C(Cc1ccccc1)N1CCN(Cc2ccc(Cl)cc2)CC1	14	22*	1	-4	-22	-27
C[n+]1c(-c2ccccc2)c2cc(N)ccc2c2ccc(N)cc21	-19	-14	3	1	9	14
COC(=O)C1=C(c2ccccc2OCc2ccccc2)C[C@@H]2CC[C@H]1N2C(=O)NCCc1ccc(F)cc1	12	-8	2	-4	-19	6
COCCNC(=O)c1ccc(N2CC3CC(C2)c2cccc(=O)n2C3)c([N+](=O)[O-])c1 (centres undefined)	1	6	0	-5	-2	1
O=[N+]([O-])NC1=NCN(Cc2ccco2)CN1Cc1ccco1	1	19*	1	-2	0	-5
C=CCC1(Nc2ccccc2)CC(C)N(C)CC1C (centres undefined)	-27	-35	-21	-8	97*	52*
Cc1cc(C=O)c(C)n1CC1CCCO1 (centres undefined)	7	18*	-7	-2	-26	-11
Cc1cc(Cl)ccc1C(=O)C1CCCN(C2CCSCC2)C1 (centres undefined)	-33	-20	-9	-13	84*	11
Oc1cc(Cl)c(Cl)c(Cl)c1Cl	4	-5	10	1	-2	5
SMILES	M1 PAM	CHRM5 PAM	CHRM5 agonist	CHRM1 agonist	CHRM1 antagonist	CHRM5 antagonist
CN1CCN(CCC(C#N)(c2ccccc2)c2ccccc2)CC1	-22	-49	-14	-6	99*	50*
NC(Cc1ccccc1)Cc1ccccc1	-1	4	-2	-2	8	12
COC(=O)C1=C(c2ccc(OCc3ccccc3)cc2)C[C@@H]2CC[C@H]1N2C(=O)NCc1cccc(C(F)(F)F)c1	-12	3	-3	-6	20	8
NC(Cc1ccccc1)c1nn[nH]n1 (centres undefined)	-1	-11	-2	-2	2	30*
O=[N+]([O-])c1cccc(CN2CCN(Cc3ccc(Br)cc3)CC2)c1	-29	-15	-10	-12	27*	2
CSCCC(N=Cc1c(O)n(-c2ccc(Br)cc2)c(=O)[nH]c1=O)C(=O)OC(C)(C)C (centres undefined)	1	5	-3	-6	-7	-5
CCOC(C(=O)OCCCN(CC)CC)(c1ccccc1)c1ccccc1	-19	-14	-9	-4	16	12
C=C(C)[C@@]12OC3(c4ccccc4)O[C@@H]1C1[C@@H]4O[C@]4(CO)[C@@H](O)[C@]4(O)C(=O)C(C)=C[C@H]4[C@@]1(O3)[C@H](C)[C@H]2OC(=O)/C=C/C=C/c1ccccc1 (some centres undefined)	-32	-25	-3	-7	43*	24
C=CC[C@@H](CC/C=C/C=C/CC/C=C\[C@@H]1CSC([C@@H]2C[C@@H]2C)=N1)OC	19	3	1	10	0	-6
CN1CN(c2ccccc2)C2(CCN(CCCSc3ccccc3NC(=O)/C=C/c3ccccc3)CC2)C1=O	-34	-46	68*	47*	55*	37*
Cc1ccccc1C(O)(Cc1ccccc1)C1CN2CCC1CC2 (centres undefined)	-26	-30	-13	-6	98*	92*
CCOC(=O)CC(SP1(=S)OCC2(CC=CCC2)CO1)C(=O)OCC (centres undefined)	-21	-40	2	1	24*	11
CCCNC(=O)N1[C@H]2CC[C@@H]1C(C(=O)OC)=C(c1ccc(-c3ccccc3)c(F)c1)C2	-18	-11	-3	-6	30	17
Cn1nnc(CC[N+](C)(C)C)n1	-22	-28	76*	73*	77*	65*
Oc1cc(Cl)c(Cl)c(Cl)c1	-20	-18	10	1	23*	14
COC12CCC3(CC1C(C)(O)C(C)(C)C)[C@H]1Cc4ccc(OC5OC(C(=O)O)[C@@H](O)C(O)[C@H]5O)c5c4[C@@]3(CCN1CC1CC1)C2O5 (some centres undefined)	22	6	4	4	-13	6
C[N+](C)(C)CC#CCN1CCCC1=O	-12	-13	99*	120*	89*	98*
